According to publication PMC4959095 (The Journal of Pharmacology and Experimental Therapeutics, 2016):

Assays:
[1] = target: T1, hOTR (oxytocin receptor) (Homo sapiens, UniProt P30559); assay type: cell-based; details: calcium flux, normalized to control responses
T1 sequence (P30559 1-389): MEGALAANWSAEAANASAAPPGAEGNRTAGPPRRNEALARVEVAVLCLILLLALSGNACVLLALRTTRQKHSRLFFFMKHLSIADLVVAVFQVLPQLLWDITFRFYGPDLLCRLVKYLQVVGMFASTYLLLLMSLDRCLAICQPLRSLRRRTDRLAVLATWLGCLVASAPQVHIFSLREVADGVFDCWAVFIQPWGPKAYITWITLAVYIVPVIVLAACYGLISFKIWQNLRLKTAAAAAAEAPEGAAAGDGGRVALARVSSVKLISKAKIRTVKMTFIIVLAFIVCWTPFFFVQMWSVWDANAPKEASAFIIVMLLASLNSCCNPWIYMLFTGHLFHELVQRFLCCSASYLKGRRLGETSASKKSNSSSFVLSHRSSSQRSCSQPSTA

[2] = target: V1a receptor (Homo sapiens, UniProt P37288); test: V1a receptor functional agonist assay; assay type: cell-based
V1a receptor, sequence (P37288 whole entry): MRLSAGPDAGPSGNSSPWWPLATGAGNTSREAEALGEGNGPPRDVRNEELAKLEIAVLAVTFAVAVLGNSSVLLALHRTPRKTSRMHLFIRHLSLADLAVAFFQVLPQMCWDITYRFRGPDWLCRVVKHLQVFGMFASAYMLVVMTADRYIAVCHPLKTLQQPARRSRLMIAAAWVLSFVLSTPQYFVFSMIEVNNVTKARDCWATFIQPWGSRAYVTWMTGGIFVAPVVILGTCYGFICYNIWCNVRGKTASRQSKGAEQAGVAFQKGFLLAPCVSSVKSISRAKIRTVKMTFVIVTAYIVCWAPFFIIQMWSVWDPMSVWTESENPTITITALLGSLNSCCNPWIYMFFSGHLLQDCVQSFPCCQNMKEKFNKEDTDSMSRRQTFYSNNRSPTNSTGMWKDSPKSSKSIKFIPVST

[3] = intravenous pharmacokinetics in rats; assay type: in vivo; details: male, Wistar Hannover, rat, plasma, 0.1 mg/kg
Method in brief: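 Jugular vein-cannulated male Wistar Hannover rats (250–300 g; n = 3) got a single i.v. bolus at 1 ml/kg. The native peptide was in 10% propylene glycol/90% 20 mM sodium phosphate, pH 7.4; the analog in 10% SEDDs/90% 20 mM phosphate, pH 5. Serial cannula blood was drawn predose and at 0.033–24 hours. Plasma standard curve ran 0.1–250 ng/ml with 1/x2 linear regression.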

[4] = subcutaneous depot pharmacokinetics in mice; assay type: in vivo, mouse
Method in brief: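 Male C57BL/6J mice (n = 2) got a single s.c. injection (100 µl) in a lipid-based gel depot designed for sustained release over at least 48 hours. Retro-orbital blood was drawn at 0.5, 1, 2, 4, 6 and 24 hours. Plasma standard curves were 0.5–1000 ng/ml (analog) and 0.5–500 ng/ml (native peptide), 1/x2 regression. Free concentrations were derived with fu,p.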

[5] = subcutaneous nondepot pharmacokinetics in mice; assay type: in vivo, mouse
Method in brief: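 Male C57BL/6J mice (n = 3 per dose) got a single nondepot s.c. injection.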

[6] = male, C57BL/6J, mouse, plasma, sc, 20 mg/kg
[7] = mice, s.c. 1 mg/kg, nondepot formulation

- OTR % agonist [1]: 100 (n = 70) %
- V1a % agonist [2]: 94 (n = 70) %
- clearance [3]: 17.1 mL/min/kg
- half-life [3]: 7.2 min
- Cmax [4, 6]: 65.4 nM
- half-life [4, 6]: 7.3 h
- free Cmax ([4]; mice, s.c. 20 mg/kg, depot formulation): 58.2 nM
- Cmax ([5]; male, C57BL/6J, mouse, plasma, sc, 1 mg/kg): 216 nM
- free Cmax [5, 7]: 191 nM
- time of Cmax postdose [5, 7]: 0.25 h
Compound: CC[C@H](C)[C@@H]1NC(=O)[C@H](Cc2ccc(O)cc2)NC(=O)[C@@H](N)CSSC[C@@H](C(=O)N2CCC[C@H]2C(=O)N[C@@H](CC(C)C)C(=O)NCC(N)=O)NC(=O)[C@H](CC(N)=O)NC(=O)[C@H](CCC(N)=O)NC1=O [OT, Oxytocin]
